Measurements from PubChem BioAssay AID493091 (Sanford-Burnham Center for Chemical Genomics, 2011).
Hit rate of the full screen: of about 340,000 compounds, about 3,000 (0.88%) were called active.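 How the source made its calls: active means inhibition above about 50% at 20 µM (limit read from the data); inactive means the rest.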 What follows is part of a selection rich in actives, with near analogues and random picks from the rest.

These compounds were tested against Carboxy-terminal domain RNA polymerase II polypeptide A small phosphatase 1 (Homo sapiens) (UniProt Q9GZU7) (assay: Scp-1 phosphatase inhibitors, primary screen, biochemical, colorimetric, uHTS (AID 493091;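 further: plate controls were DMSO wells with enzyme for no effect and wells lacking enzyme for full effect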)). Conditions: Recombinant Scp1, phosphopeptide, malachite green phosphate absorbance; at 20 µM; hits give high values.
How it was run: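 Test system: SCP-1 phosphatase catalytic domain, residues 76-261 | Compound dosing: One concentration, 20 µM, with 1.0% DMSO | Schedule: 45 min room-temperature reaction, 5 min colour, 30 min stabiliser | Detection: Absorbance at 630 nm | Read-out basis: % inhibition of SCP-1 phosphate liberation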

Chain of Carboxy-terminal domain RNA polymerase II polypeptide A small phosphatase 1 (Homo sapiens) (Q9GZU7 76-261 limits assumed): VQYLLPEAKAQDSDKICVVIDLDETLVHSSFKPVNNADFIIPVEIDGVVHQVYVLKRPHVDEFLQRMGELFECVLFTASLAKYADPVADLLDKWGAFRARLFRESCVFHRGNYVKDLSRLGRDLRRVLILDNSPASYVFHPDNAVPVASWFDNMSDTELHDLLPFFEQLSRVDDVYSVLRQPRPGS

inhibition, inactive:
O=C(Oc1ccc(-c2nc(-c3ccccn3)no2)cc1)c1ccccc1 7.66%
Cc1coc2cc3oc(=O)c(CCC(=O)O)c(C)c3cc12 -1.97%
O=C(Nc1nnc(SCc2ccccc2Cl)s1)c1cccc([N+](=O)[O-])c1 -14%
COc1cccc(NC(=O)CN(C)C(=O)/C=C/c2cc(OC)ccc2OC)c1 -9.57%
CCCCOC(=O)c1ccc(N2C(=O)CC(N3CCN(C/C=C/c4ccccc4)CC3)C2=O)cc1 (stereo not drawn) -2.23%
O=C(CCc1n[nH]c(=O)[nH]c1=O)N/N=C/c1ccc(Br)o1 2.94%
CCOc1ccc(-c2nnn(CC(=O)N3CCN(c4ccc(OC)cc4)CC3)n2)cc1OCC -1.29%
O=C(C(NS(=O)(=O)c1cccc2nsnc12)c1ccccc1)N1CCN(c2ccccn2)CC1 (stereo not drawn) -0.35%
CCn1cc(C(=O)NCC(=O)NC(C)(C)CO)c(=O)c2cc3c(cc21)OCO3 -9.05%
CCOC(=O)C1CCN(C(=O)C2CCCN(S(=O)(=O)c3ccc(OC)c(Cl)c3)C2)CC1 (stereo not drawn) -4.52%
Cc1cccc2sc(N(CCCN(C)C)C(=O)CCS(=O)(=O)c3ccccc3)nc12 5.73%
COC(=O)c1ccccc1NC(=O)CN(Cc1ccc(Cl)cc1)S(C)(=O)=O -4.27%
CCSC1=C(C#N)C(=O)n2c1cc1c2CCCC1 -1.97%
Cc1c(C)c2ccc(OCC(=O)N3CCC(C(=O)O)CC3)c(C)c2oc1=O 1.4%
O=C(COC(=O)CSc1ccccc1)Nc1ccc(F)cc1F -2.71%
O=C(c1cc(S(=O)(=O)N2CCOCC2)ccc1Cl)N1CCOCC1 -9.49%
CSCCC(NS(=O)(=O)c1ccc(C)cc1)C(=O)N1CCCC1 (stereo not drawn) -0.76%
COc1c(C(C)C)oc2cc3oc(=O)ccc3cc12 -9.44%
CN(CCC1CCOCC1)Cc1cn[nH]c1-c1ccc(-c2ccccc2)cc1 -1.75%
C=CCOc1c2ccc(C(=O)N(CC)c3ccc(OC)cc3)cc2nn1C -2.27%
CCn1cc(C(=O)N2CCN(C3CCCCC3)CC2)c2cc(OC)c(OC)cc2c1=O 0%
COc1cccc2cc(C(=O)N(C)C)c(=O)oc12 -2.27%
CCNc1nc(NC(C)C)nc(OCCOC(=O)c2ccccc2)n1 2.19%
CCOC(=O)CCc1c(C)c2ccc(OCc3nn[nH]n3)c(C)c2oc1=O 2.8%
Cc1nnc2n1N=C(c1ccc3c(c1)NC(=O)CO3)CS2 -2.49%
COc1ccccc1OCCNC(=O)C(CCSC)NC(=O)COc1ccccc1 (stereo not drawn) -8.06%
CC1C(=O)N2CCCc3cc(S(=O)(=O)NCc4ccc(F)cc4)cc1c32 (stereo not drawn) -5.8%
Nc1ccc(C(=O)NCc2ccccc2)cc1 -1.69%
Cc1noc(C)c1NC(=O)Nc1ccc2c(c1)C(=O)N([C@H](C)CO)C[C@H](C)[C@@H](CN(C)C(=O)Nc1ccccc1)O2 35.8%
Cc1ccc(CNC(=O)CCNC(=O)Cn2ccc3ccccc3c2=O)cc1 -12.1%
O=C(COc1ccc(/C=N/NC(=O)c2ccc(O)cc2)cc1)Nc1ccc([N+](=O)[O-])cc1 -4.15%
Cc1ccc(C(=O)NNc2ncnc3ccccc23)cc1 5.78%
Cc1cccc(C)c1NC(=O)COC(=O)c1ccccc1O -5.49%
CC(C)(C)OC(=O)C1=C(CO)CS[C@@H]2[C@H](NC(=O)Cc3ccccc3)C(=O)N12 1.29%
Cc1ccsc1C(=O)NNC(=O)COc1ccc(Br)cc1 -2.35%
CCOC(=O)C1CCCN(C(=O)/C=C/c2ccc(OC)cc2)C1 (stereo not drawn) 0.29%
COc1cc(SC)ccc1C(=O)N(Cc1ccccc1)c1ccccc1 -9.22%
O=C(NCc1ccccn1)C1CCN(S(=O)(=O)c2ccc(Br)cc2)CC1 3.99%
COc1ccc(NS(=O)(=O)c2ccc(N3CCN(CCO)CC3)c([N+](=O)[O-])c2)cc1 -2.43%
Cc1ccccc1NC(=O)CSC(=O)c1ccccc1 -4.57%
O=C(c1ccc(S(=O)(=O)NCc2ccco2)cc1)N1CCN(c2ccccc2)CC1 22.5%
O=C(C[n+]1cc(Br)cc2ccccc21)c1ccc(F)cc1 -4.19%
Cc1cccc(NC(=O)CSc2nc3c(c(=O)[nH]2)CCC3)c1C -1.16%
COc1ccccc1N(C)C(=O)c1cc(S(=O)(=O)N2CCc3ccccc32)cn1C -4.84%
Oc1[nH]c2ccccc2c1N=Nc1c(F)c(F)c(F)c(F)c1F -10.4%
COc1ccc2oc(C(=O)NCC(Cc3ccccc3)N(C)C)c(C)c2c1 (stereo not drawn) -2.96%
CNc1[nH]ncc1[N+](=O)[O-] -7.97%
CC(C)(C)C1CCc2c(sc3nc(SCC(N)=O)nc(N)c23)C1 (stereo not drawn) 5.56%
C=CCn1cc(C(=O)NCc2ccc(Cl)cc2)c(=O)c2cc(S(=O)(=O)N(CC)CC)ccc21 -4.15%
O=C(C1CCC1)N1CCN(c2ccccc2)CC1 -5.05%
O=C(CSc1ncn[nH]1)NCc1ccc2c(c1)OCO2 -1.73%
Cc1ccc(C(=O)OCC(=O)NCc2ccc3c(c2)OCO3)s1 -4.92%
Cc1ccccc1C(=O)NCC(c1ccco1)N1CCc2ccccc21 (stereo not drawn) 3.6%
CCCC(=O)Nc1ccccc1N1CCN(C(=O)c2ccccc2)CC1 -9.5%
CCNC(=O)COc1cc(C)c(Br)c(C)c1 -2.07%
COCCC(=O)N1CCC(Oc2ccc(C(=O)NCc3ccon3)cc2)CC1 -1.77%
Cn1c(N)c(C(=O)COC(=O)c2cnc(Cl)c(Cl)c2)c(=O)n(C)c1=O -5.15%
N#C/C=C/N1CCN(Cc2ccc3c(c2)OCO3)CC1 -12.3%
Cc1cc(O)c(C2(O)C(=O)Nc3ccccc32)cc1C (stereo not drawn) 2.83%
Cc1cccc(-[n+]2c(-c3cccc(Br)c3)[nH]c3nc4ccccc4nc32)c1 -8.9%
O=C(NN=Cc1ccccc1)c1ccccc1 -6.69%
Cc1ccc(C(=O)Nc2sc(Cc3ccc4c(c3)OCO4)c(C)c2C(N)=O)cc1 -8.44%
CC(C)c1cc(NCc2ccccn2)n2c(nc3ccccc32)c1C#N -0.31%
Cc1ccc(-c2nnc(CN3CCN(C)CC3)o2)cc1 -6%
Cc1ccc(NC(=S)N2CCN(c3ncccn3)CC2)cc1C 4.95%
O=[N+]([O-])c1ccc(N2CCOCC2)cc1 -2.71%
CN(C)S(=O)(=O)c1cc(NC(=O)CN2C(=O)NC3(CCCc4ccccc43)C2=O)ccc1Cl (stereo not drawn) -6.5%
Cc1nnc(SCc2ccc(C(=O)c3ccc(Cl)cc3)o2)n1-c1ccccc1 7.29%
COc1ccc(S(=O)(=O)NCCc2cc3ccc(C)c(C)c3[nH]c2=O)cc1 -6.43%
CCOC(=O)C1CCN(S(=O)(=O)c2c(C)noc2C)CC1 -4.7%
COC(=O)/C=C\C(=O)Nc1cccc([N+](=O)[O-])c1 -2.7%
Cc1cc2occ(CC(=O)NNC(=O)c3ccccc3F)c2cc1C -10.5%
CCOc1ccc(C(=O)CCN2CCOCC2)cc1 -2.17%
Cc1ccc(C2(C)NC(=O)N(CC(=O)N3CC(=O)Nc4ccccc43)C2=O)cc1 (stereo not drawn) -4.98%
Cc1cc(C)cc(C(=O)NC2C(=O)N3C(C(=O)O)=C(CSc4nnc(C)s4)CSC23)c1 (stereo not drawn) 4.73%
O=C(Cc1ccccc1Cl)N1CCN(c2ccccn2)CC1 -2.92%

inhibition, active:
Cc1ccc(C(=O)NNC(=O)c2cc3cc4ccccc4nc3s2)cc1 83.1%
O=C(Nc1cc(S(=O)(=O)N2CCCCC2)ccc1Cl)C1COc2ccccc2O1 (stereo not drawn) 55.3%
COc1cccc(NC(C)=[N+](C)CCNS(=O)(=O)c2ccc(Cl)cc2)c1 105%
O=C(NN1C(=O)C2C3C=CC(O3)C2C1=O)c1ccccc1 (stereo not drawn) 56%
N/C(=N\OC(=O)N1c2ccccc2Sc2ccccc21)c1ccc(Br)cc1 69%
O=C(CN1CCN(c2ccc(Cl)cc2)CC1)c1ccccc1 52%
Cc1c([N+](=O)[O-])c(N)nn1C 51%
CC1(C)CC(N2CCN(C(c3ccccc3)c3ccccc3)CC2)=CC(=[N+]2CCCCC2)C1 98.9%
O=C(NNC(=O)c1ccc2ccccc2c1)c1ccc(Cl)cc1 99.5%
COc1ccc(S(=O)(=O)c2c[nH]c(=S)[nH]c2=O)cc1Cl 52.5%
O=C(c1ccc(CS(=O)(=O)c2ccccc2)o1)N1CCN(c2ccccc2)CC1 62.1%
C=C(C)C(=O)Nc1cccc(C2=NOC3(C2)C[C@H](C(N)=O)N(C(=O)C(c2ccccc2)c2ccccc2)C3)c1 (stereo partly drawn) 70.2%
COc1cccc(/C=N/NC(=O)c2[nH]nc3c2CCc2ccccc2-3)c1O 89%
O=C1NN(c2ccccc2)C(=O)/C1=C/c1ccc(-c2cccc(C(=O)O)c2)o1 52%
COc1ccc(NC(=O)N(C)C[C@H]2Oc3ccc(NC(=O)C4CC4)cc3C(=O)N([C@H](C)CO)C[C@@H]2C)cc1 67.9%
Cc1ccc(/C=C/C(=O)Nc2ccc([N+](=O)[O-])c(NC(=O)/C=C/c3ccc(C)o3)c2)o1 53.2%
COCCCn1c(Cc2csc(Nc3cccc(Cl)c3)n2)nnc1SCC(=O)OC1CCCCC1 58.9%
